Assay outcomes as filed in PubChem.
CHOP UPR activ – activators of apoptotic CHOP UPR arm, primary screen, cell-based, CHO-CHOP luciferase reporter, luminescence, uHTS; activation, % at 10 µM; actives 0.34% (n = 330,000); UPR activation; percent of tunicamycin response over DMSO baseline; AID 449763, 2010;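 active means at 10 µM dose, activation of 40% or more, normalized to positive control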;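 further: 100% = tunicamycin at 10 µg/mL and 0% = DMSO alone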
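Test system: CHO CHOP reporter cells. Input: 500 CHO-CHOP cells per well. Medium: F12 with 10% FBS. Technique: luciferase luminescence. Measure: percent activation relative to tunicamycin control. Dosing: 10 µM compound, 0.5% DMSO. Timing: 16-18 h cell attachment, then 6 h compound exposure, 37 °C.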
Mdm2-MdmX inh – inhibitors of human Mdm2-MdmX association, primary screen, cell-based, luminescence, split luciferase, SaOS-2, uHTS; Protein Mdm4 (Homo sapiens) + E3 ubiquitin-protein ligase Mdm2 (Homo sapiens), …; SaOS-2 split-luciferase Mdm2/MdmX complementation; inhibition, % at 8 µM; actives 3% (n = 330,000);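 active means inhibition of at least 50% at 8 µM in the primary screen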
Target sequence (O15151 whole entry, looked up): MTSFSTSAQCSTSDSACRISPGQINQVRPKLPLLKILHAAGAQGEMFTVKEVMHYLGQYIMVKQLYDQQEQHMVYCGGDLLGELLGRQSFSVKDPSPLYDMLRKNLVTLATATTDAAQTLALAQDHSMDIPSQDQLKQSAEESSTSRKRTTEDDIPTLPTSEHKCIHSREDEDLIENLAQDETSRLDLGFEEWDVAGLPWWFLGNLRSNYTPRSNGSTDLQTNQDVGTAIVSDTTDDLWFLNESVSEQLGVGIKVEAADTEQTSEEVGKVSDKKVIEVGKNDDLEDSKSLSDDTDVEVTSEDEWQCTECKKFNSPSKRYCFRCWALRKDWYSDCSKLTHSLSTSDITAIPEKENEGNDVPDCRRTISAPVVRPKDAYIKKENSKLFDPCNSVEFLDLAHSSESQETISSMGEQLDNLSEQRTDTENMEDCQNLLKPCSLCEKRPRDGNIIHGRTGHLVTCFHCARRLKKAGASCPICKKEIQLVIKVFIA
Target sequence (Q00987 whole entry, looked up): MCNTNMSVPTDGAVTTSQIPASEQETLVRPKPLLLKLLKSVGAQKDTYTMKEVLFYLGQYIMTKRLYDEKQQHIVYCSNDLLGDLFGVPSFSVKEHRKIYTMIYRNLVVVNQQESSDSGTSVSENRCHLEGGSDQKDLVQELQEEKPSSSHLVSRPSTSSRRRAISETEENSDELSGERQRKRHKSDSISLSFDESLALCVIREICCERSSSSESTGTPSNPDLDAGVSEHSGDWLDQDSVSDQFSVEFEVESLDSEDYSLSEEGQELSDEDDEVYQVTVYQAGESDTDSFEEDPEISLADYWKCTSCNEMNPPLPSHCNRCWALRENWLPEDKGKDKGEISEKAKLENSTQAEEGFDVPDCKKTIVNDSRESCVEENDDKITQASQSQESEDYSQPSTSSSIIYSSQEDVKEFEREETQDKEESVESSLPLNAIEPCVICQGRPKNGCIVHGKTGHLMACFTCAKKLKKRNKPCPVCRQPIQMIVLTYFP
XBP1 UPR activ – activators of adaptive XBP1 UPR arm, primary screen, cell-based, CHO-XBP1 luciferase reporter, luminescence, uHTS; IRE1-XBP1 UPR activation; percent of tunicamycin response, DMSO as zero; actives 0.33% (n = 330,000); AID 463104, 2010; activation, % at 20 µM;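 active means versus positive control, 20 µM dose yields 30% or more activation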;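 further: 100% = tunicamycin at 10 µg/mL and 0% = DMSO only wells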
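Material: IRE1-XBP1 luciferase reporter CHO line / Quantity: one thousand reporter cells per well / Buffer or medium: F12 with 10% serum / Compound: 20 µM single concentration, DMSO 1% / Times: 6 h treatment, 37 °C / Detection: Steady-Glo luciferase glow luminescence, 10 min after reagent addition / Benchmarks: tunicamycin high, DMSO low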
T cruzi inh – inhibitors of intracellular T. cruzi growth, primary screen, luminescence, NIH3T3 host cells; T. cruzi beta-gal in NIH3T3, 90 h; actives 1.4% (n = 300,000); inhibition, % (concentration not given with the values);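 active means mean inhibition across valid replicates above about 55%, limit read from the data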;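 further: signal also drops with host cell toxicity which is not excluded here; 0% = plate median of DMSO wells and 100% = zero luminescence signal; higher percent means less beta-gal luminescence so fewer parasites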
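Read-out: Parasite load inhibition, % | Test system: Mouse NIH/3T3 fibroblasts infected with β-gal-expressing T. cruzi Tulahuen C4 | Amount: 5,000 cells/well | Medium: DMEM, 2% fetal bovine serum | Signal: GalScreen β-gal luminescence, detergent lysis, 60 min | Timing: 3 h attach, ≥90 h co-culture | Also added: Tulahuen C4 trypomastigotes, 5000/well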
CSC inhib – cancer stem cell viability inhibitors, primary screen, luminescence; cancer stem cell-like cells viability; inhibition, % at 7.5 µM; actives 1.1% (n = 300,000); AID 2717, 2010; in the data active means inhibition above about 75%; tested in HMLE shEcad cells
Beta apoptosis – inhibitors of cytokine-induced beta cell apoptosis, primary screen, luminescence; INS-1E cytokine-induced death, ATP luminescence, 48 h; percent of positive-control rescue, neutral wells zero; protection from apoptosis, % (no concentration beside the values); actives 0.8% (n = 300,000);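 active means Every replicate reaches about 75%, or at least half do and their mean reaches it too, limit read from the data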;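 further: 0% = cytokine-treated negative control wells and 100% = positive control rescue; higher means more ATP so stronger rescue from cytokine killing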
Mdm2 MdmX conf – Mdm2-MdmX complex disruptors, retested hits, confirmation, luminescence, single concentration. shares compounds with Mdm2-MdmX inh. Mdm2-MdmX binding, luminescent assay. inhibition, % at 8 µM. actives 55% (n = 10,000). AID 489028, 2010; in the data active means inhibition above about 40%
FLuc counter – full-length luciferase signal inhibition, confirmation, counter-screen for Mdm2/MdmX interaction inhibitor project, cell-based, single concentration, SaOS-2 | shares compounds with Mdm2-MdmX inh | SaOS-2 full-length luciferase counterscreen, luminescence | inhibition, % at 8 µM | AID 504607, 2011 | actives 77% (n = 6,200);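 active means mean inhibition at 8 µM reaching about 37%, which flags the compound as non-specific, limit read from the data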;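 further: p53-null SaOS-2 cells with luciferase driven by a doxycycline-inducible promoter; compound on cells about two nights before reading with doxycycline added after day one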
An asterisk follows results filed as active; x = no result given. The list is not random: actives were taken first. Their share in the collection is about 5%.

SMILES	CHOP UPR activ	Mdm2-MdmX inh	XBP1 UPR activ	T cruzi inh	CSC inhib	Beta apoptosis	Mdm2 MdmX conf	others
S=C(NCc1ccncc1)Nc1cccc(Cl)c1	-0.6	-36.3	-2.4	-17.4	-7.0	-4.6	x
COc1cc(/C=C/C(C)=O)cc(OC)c1OC	1.5	-14.3	-3.8	-8.4	x	-15.5	x
CC(C)(C)c1nnc(NC(=O)c2cccnc2)s1	-1.5	25.2	0.2	-4.9	x	-0.4	x
Cc1cc(Nc2ccc(Cl)cc2)nc(-c2ccccc2O)n1	-1.2	-1.9	3.5	36.6	27.6	-5.4	x
O=C(Nc1ccc(F)cc1)Nc1ccc(Oc2ncnc3cc(Cl)ccc23)nc1	-2.1	26.7	1.3	-9.5	-6.8	-3.9	x
CN(Cc1ccccc1)S(=O)(=O)c1ccc(Cl)c(C(=O)NCc2cccnc2)c1	0.3	27.7	0.0	0.3	-13.4	1.4	x
O=C(Nc1ccc2c(c1)OCO2)c1ccccn1	1.3	-57.0	-1.0	x	x	11.4	x
Cc1noc(C)c1S(=O)(=O)Nc1ccc2c(c1)C(=O)N([C@H](C)CO)C[C@H](C)[C@@H](CN(C)C(=O)Nc1ccc3c(c1)OCO3)O2	0.1	17.7	-2.5	x	x	x	x
Cc1ccc2nc(NNC(=O)c3ccc(S(=O)(=O)N4CCc5ccccc5C4)cc3)sc2c1	-0.2	74.2*	-2.6	71.0*	102.3*	98.4*	87.5*	FLuc counter=63.4*
CCOC(=O)Cn1c(=NC(=O)c2cccs2)sc2cc(C(=O)OC)ccc21	3.8	-1.8	11.1	-0.4	2.7	-2.1	x
N#C/C(=C\c1c(Cl)cccc1Cl)c1nc2ccccc2o1	0.1	82.5*	2.1	16.0	-26.0	9.1	36.4
CCN1CCN(Cc2ccc(NC(=O)c3cc(NC(=O)c4cncc(-c5ccc(C#N)cc5)c4)cc(OC)c3)cc2C(F)(F)F)CC1	3.3	99.8*	-9.2	50.0	31.3	86.7*	19.7
CN1CCN(CCOC2Cc3ccccc3Sc3ccc(Cl)cc32)CC1 (stereo not drawn)	1.5	59.6*	-2.3	38.8	-6.2	-1.6	27.2
CCC(=O)Nc1nc(C)c(-c2csc(Nc3cccc(O)c3)n2)s1	2.3	72.6*	-9.2	-7.8	76.7*	-4.5	32.7
COC(CNC(=O)C1CC(=O)N(CCc2ccc(C)cc2)C1)OC (stereo not drawn)	-0.2	24.4	-3.8	-4.1	-17.0	-2.1	x
CNCC[C@@H](Oc1ccc(C(F)(F)F)cc1)c1ccccc1	2.8	50.4*	-2.5	x	23.7	15.0	28.2
CCOc1ccc(-n2nnc3c(=O)n(CC(=O)Nc4cc(C)on4)cnc32)cc1	10.0	55.7*	7.7	-3.9	-6.1	6.6	2.2
CS(=O)(=O)c1ccc(C(=O)OCC(=O)NCc2cccs2)cc1[N+](=O)[O-]	-7.3	73.3*	-8.8	x	x	13.1	52.9*	FLuc counter=20.8
Cc1ccc(C)c(OCC(=O)Nc2ccc(S(=O)(=O)N3CCN(C)CC3)cc2)c1	0.2	-15.8	-1.8	-0.4	-2.2	1.9	x
Cc1nn(-c2ccccc2)c(N2CCCC2)c1/C=N/NC(=O)c1cc(-c2cccnc2)nc2ccccc12	1.4	56.3*	8.1	57.1*	15.1	1.2	21.8
COc1ccc(C2CC(c3cccc(Cl)c3)=NN2c2ccc(S(N)(=O)=O)cc2)cc1 (stereo not drawn)	4.9	67.7*	0.5	x	x	x	-2.6
O=C(NCc1ccco1)c1ccc(Cn2cc([N+](=O)[O-])cn2)o1	0.6	1.6	-2.4	-13.7	-9.5	-4.7	x
CNC(=S)N/N=C/c1cc(Br)cc(Br)c1O	0.1	11.1	-0.4	-12.9	38.8	1.9	x
COc1ccc(C(=O)N/N=C/c2ccc(OC(=O)c3ccccc3)cc2)cc1	0.8	3.9	1.0	-1.0	12.4	0.9	x
O=C1C2C3C=CC(CC3)C2C(=O)N1c1ccc(Cl)cc1Cl (stereo not drawn)	0.7	7.1	-6.3	10.3	-16.7	1.2	x
SMILES	CHOP UPR activ	Mdm2-MdmX inh	XBP1 UPR activ	T cruzi inh	CSC inhib	Beta apoptosis	Mdm2 MdmX conf	others
CCn1c(=O)n(CCc2ccccc2)c(=O)c2c3c(sc21)CCCC3	0.6	36.4	4.2	32.5	39.9	8.3	x
COc1ccccc1NC(=O)c1ccc(CSc2ncccn2)cc1	3.2	8.3	1.0	4.6	-6.3	-1.8	x
CCNc1nc(C)c2cc(Br)c(=O)n(CC)c2n1	-4.1	72.8*	6.5	25.1	42.7	19.3	44.0*	FLuc counter=46.0*
CNC(=O)NNC(=O)c1nc(-c2ccccc2)c(C)o1	-0.4	6.6	-3.0	-8.0	7.6	-0.7	x
CC(=O)/C(=N\Nc1ccccc1)Sc1cccc2cccnc12	0.6	-9.5	0.8	-1.1	-4.1	-2.5	x
COc1ccc(/C(C)=N/N2C(=O)c3ccccc3NC2c2ccc(O)c(OC)c2)cc1 (stereo not drawn)	3.2	-6.8	1.0	-12.0	-7.3	-1.4	x
COc1ccc(C2c3ccc(O)cc3Oc3ncn(Cc4ccco4)c(=N)c32)cc1OC (stereo not drawn)	0.9	16.3	-0.5	10.2	25.9	-0.3	x
Cc1cc(C)cc(-c2nnc(SCC(=O)c3c(N)n(C4CC4)c(=O)[nH]c3=O)o2)c1	2.2	54.4*	0.2	x	x	x	14.2
CCOC(=O)N1CCN(c2cc(=O)n(-c3cccc(C)c3)c(=O)[nH]2)CC1	-2.2	-52.1	0.6	-2.6	-12.0	-1.2	x
COc1cc2[nH]c3c(N4CCN(c5ccccn5)CC4)ncnc3c2cc1OC	-2.8	68.8*	7.3	-1.6	21.7	26.8	40.6*	FLuc counter=52.9*
Cc1ccc(Nc2nnc(SCC(=O)c3c(N)n(C4CC4)c(=O)[nH]c3=O)s2)cc1C	0.5	70.5*	-2.5	x	14.4	1.8	4.0
O=C(NCCS(=O)(=O)N1CCN(Cc2ccccc2)CC1)c1ccccc1	-0.1	9.7	-0.9	-1.2	5.0	1.3	x
CC(=O)NCCc1ccc(C(=O)COC(=O)c2cc(C)oc2C)cc1	0.6	-1.1	1.8	x	-7.9	5.3	x
C[C@@H]1CN([C@H](C)CO)C(=O)c2cc(NC(=O)Nc3ccc(C(F)(F)F)cc3)ccc2O[C@H]1CN(C)S(=O)(=O)c1ccccc1	0.2	74.3*	-1.4	x	60.4	40.1	30.3
O=C1Nc2ccc(Br)cc2C12NNc1ccccc1O2 (stereo not drawn)	1.9	76.4*	9.0	7.8	82.5*	-2.5	22.6
